Test results: ChEMBL document CHEMBL1134793, “Investigation of the selectivity of oxymorphone- and naltrexone-derived ligands via site-directed mutagenesis of opioid receptors: exploring the "address" recognition locus” (J Med Chem, 2001)

Key:
Assay type in all cases: cell-based, HEK293
Mu-type opioid receptor [1] = target: Mu-type opioid receptor (Rattus norvegicus, UniProt P33535, K303E); assay: Displacement of [3H]- diprenorphine from mu-K303E-receptor expressed in HEK 293 cells
Mu-type opioid receptor [2] = target: Mu-type opioid receptor (Rattus norvegicus, UniProt P33535, W318A); assay: Displacement of [3H]- diprenorphine from mu-W318A-receptor expressed in HEK 293 cells
[3] = target: Delta-type opioid receptor (Mus musculus, UniProt P32300); assay: Displacement of [3H]- diprenorphine from delta receptor expressed in HEK 293 cells
In short: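 HEK-293 cells transiently transfected with wild-type or mutant receptor cDNA by calcium phosphate were harvested 60-72 h later and suspended in 25 mM HEPES, pH 7.4. […] Nonspecific binding was defined with 1 μM NTI. Bound ligand was filtered on PEI-soaked GF/B and counted.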

[4] = target: Delta-type opioid receptor (Mus musculus, UniProt P32300, W284E); assay: Displacement of [3H]- diprenorphine from delta-W284E-receptor expressed in HEK 293 cells
In short: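 HEK-293 cells transiently transfected with wild-type or mutant receptor cDNA by calcium phosphate were harvested 60-72 h later and suspended in 25 mM HEPES, pH 7.4. Nonspecific binding was defined with 1 μM NTI. Bound ligand was filtered on PEI-soaked GF/B and counted.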

[5] = target: Kappa-type opioid receptor (Rattus norvegicus, UniProt P34975, E297A); assay: Displacement of [3H]diprenorphine from k-E297A-receptor expressed in HEK 293 cells
[6] = target: Kappa-type opioid receptor (Rattus norvegicus, UniProt P34975, Y312A); assay: Displacement of [3H]diprenorphine from k-Y312A-receptor expressed in HEK 293 cells
[7] = target: Kappa-type opioid receptor (Rattus norvegicus, UniProt P34975); assay: Displacement of [3H]diprenorphine from opioid receptor kappa 1 expressed in HEK 293 cells
Mu-type opioid receptor [8] = target: Mu-type opioid receptor (Rattus norvegicus, UniProt P33535); assay: Displacement of [3H]- diprenorphine from mu-receptor expressed in HEK 293 cells
Sequence of Mu-type opioid receptor (Rattus norvegicus, UniProt P33535) (P33535 whole entry): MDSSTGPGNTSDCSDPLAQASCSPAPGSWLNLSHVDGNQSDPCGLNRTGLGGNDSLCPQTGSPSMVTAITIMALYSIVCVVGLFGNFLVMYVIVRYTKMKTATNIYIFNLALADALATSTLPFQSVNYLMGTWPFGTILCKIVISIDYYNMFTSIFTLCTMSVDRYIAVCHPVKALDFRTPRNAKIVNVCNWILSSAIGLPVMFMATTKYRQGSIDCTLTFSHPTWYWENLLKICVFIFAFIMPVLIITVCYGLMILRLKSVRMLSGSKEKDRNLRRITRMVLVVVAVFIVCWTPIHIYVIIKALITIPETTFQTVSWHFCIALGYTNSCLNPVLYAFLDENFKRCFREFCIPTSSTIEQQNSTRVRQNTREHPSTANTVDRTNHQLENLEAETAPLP

Sequence of Delta-type opioid receptor (Mus musculus, UniProt P32300, W284E) (P32300 whole entry W284E): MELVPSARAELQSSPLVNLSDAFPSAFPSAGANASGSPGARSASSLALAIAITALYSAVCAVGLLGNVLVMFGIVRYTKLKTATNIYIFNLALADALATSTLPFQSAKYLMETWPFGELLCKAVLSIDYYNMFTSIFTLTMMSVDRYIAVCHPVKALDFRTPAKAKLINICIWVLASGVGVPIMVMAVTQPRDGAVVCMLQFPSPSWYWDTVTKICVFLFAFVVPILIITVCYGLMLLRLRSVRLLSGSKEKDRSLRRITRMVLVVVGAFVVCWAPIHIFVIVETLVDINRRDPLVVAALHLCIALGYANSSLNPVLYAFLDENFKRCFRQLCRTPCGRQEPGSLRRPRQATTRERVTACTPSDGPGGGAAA
Sequence of Delta-type opioid receptor (Mus musculus, UniProt P32300) (P32300 whole entry): as the sequence (P32300 whole entry W284E) above, with E284W counted along it
Sequence of Kappa-type opioid receptor (Rattus norvegicus, UniProt P34975) (P34975 whole entry): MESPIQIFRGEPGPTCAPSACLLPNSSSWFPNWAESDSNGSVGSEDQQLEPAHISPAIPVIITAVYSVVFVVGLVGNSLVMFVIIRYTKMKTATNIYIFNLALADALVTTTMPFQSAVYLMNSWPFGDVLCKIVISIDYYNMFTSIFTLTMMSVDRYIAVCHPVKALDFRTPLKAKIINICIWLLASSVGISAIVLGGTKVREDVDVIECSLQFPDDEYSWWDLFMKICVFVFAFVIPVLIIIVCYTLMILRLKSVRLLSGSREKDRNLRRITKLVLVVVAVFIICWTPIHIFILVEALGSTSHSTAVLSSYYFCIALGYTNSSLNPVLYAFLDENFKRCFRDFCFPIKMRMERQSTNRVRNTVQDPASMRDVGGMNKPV
Sequence of Kappa-type opioid receptor (Rattus norvegicus, UniProt P34975, E297A) (P34975 whole entry E297A): as the sequence (P34975 whole entry) above, with E297A counted along it
Sequence of Kappa-type opioid receptor (Rattus norvegicus, UniProt P34975, Y312A) (P34975 whole entry Y312A): as the sequence (P34975 whole entry) above, with Y312A counted along it
Sequence of Mu-type opioid receptor (Rattus norvegicus, UniProt P33535, K303E) (P33535 whole entry K303E): as the sequence (P33535 whole entry) above, with K303E counted along it
Sequence of Mu-type opioid receptor (Rattus norvegicus, UniProt P33535, W318A) (P33535 whole entry W318A): as the sequence (P33535 whole entry) above, with W318A counted along it

Row | Structure (SMILES) | Ki (Mu-type opioid receptor [1]) [nM] | Ki (Mu-type opioid receptor [2]) [nM] | Ki [3] [nM] | Ki [4] [nM] | Ki [5] [nM] | Ki [6] [nM] | Ki [7] [nM] | Ki (Mu-type opioid receptor [8]) [nM]
1 | N=C(N)Nc1ccc2[nH]c3c(c2c1)C[C@@]1(O)[C@H]2Cc4ccc(O)c5c4[C@@]1(CCN2CC1CC1)[C@H]3O5 [GUANIDINONALTRINDOLE] | 0.09 | 0.5 | 46.2 | 1.1 | 3.9 | 0.03 | – | –
2 | Oc1ccc2c3c1O[C@H]1c4[nH]c5ccccc5c4C[C@@]4(O)[C@@H](C2)N(CC2CC2)CC[C@]314 [NALTRINDOLE] | – | – | 0.19 | 1.82 | 42 | 1.23 | 25.5 | –
3 | Oc1ccc2c3c1O[C@H]1c4[nH]c5c(c4C[C@@]4(O)[C@@H](C2)N(CC2CC2)CC[C@]314)C[C@@]1(O)[C@H]2Cc3ccc(O)c4c3[C@@]1(CCN2CC1CC1)[C@H]5O4 [NORBINALTORPHIMINE] | – | – | – | – | – | 1.39 | 0.07 | –
4 | CN1CC[C@]23c4c5ccc(O)c4O[C@H]2C(=O)C2(Cc4ccccc4C2)C[C@@]3(O)[C@H]1C5 [SPIROINDANYLOXYMORPHONE] | 154 | 3.9 | 4.1 | 46.6 | 292 | 55 | 488 | 88.4
